Sampled rows, rich in hits. Any-hit rate of the full collection: about 11%.
M1 antag – M1 muscarinic receptor (rat) antagonism. P08482. CHO-M1 cells, Fluo-4 calcium, ACh EC80 antagonist mode; hits give low values. B-score at 10 µM. 64,000 tested, 3.4% active. AID 628;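 active = calcium fluorescence response, raw or row-and-column corrected B-score, differing from the plate sample mean either way at a set confidence level, mostly lower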
Htt clearance – mutant huntingtin protein clearance; 47,000 tested, 0.42% active; HeLa Exon1htt(103Q)mCFP, aggregate imaging; zero = plate's median compound well; inhibition, % at 1.5 µM;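 active = inhibition of aggregate fluorescence above about 70%, also judged a hit by eye on the cell image, limit read from the data, passing the limit was not always enough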;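 note: cells exposed to compound for three days before fixation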
D1 mod – allosteric modulators of human D1 dopamine receptor | P21728 | HEK293 D1, CRE-luciferase, dopamine EC30 potentiation; actives deviate in either direction | B-score at 10 µM | 58,000 tested, 5.9% active;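 active = luminescence count or its row- and column-corrected plate score outside the 99.7% band of the plate's sample wells, on either side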
SF1 activator – activators of human nuclear receptor SF-1 | Q13285 | CHO-K1 Gal4-SF-1 LBD luciferase reporter; % increase over DMSO SF-1-specific signal | activation, % at 10 µM | 65,000 tested, 1.9% active | AID 522;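 active = activation above the mean activation of all tested compounds plus 3 SD, cut at about 50% in these data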
Target sequence (Q13285 whole entry, looked up, the tested form may be a part): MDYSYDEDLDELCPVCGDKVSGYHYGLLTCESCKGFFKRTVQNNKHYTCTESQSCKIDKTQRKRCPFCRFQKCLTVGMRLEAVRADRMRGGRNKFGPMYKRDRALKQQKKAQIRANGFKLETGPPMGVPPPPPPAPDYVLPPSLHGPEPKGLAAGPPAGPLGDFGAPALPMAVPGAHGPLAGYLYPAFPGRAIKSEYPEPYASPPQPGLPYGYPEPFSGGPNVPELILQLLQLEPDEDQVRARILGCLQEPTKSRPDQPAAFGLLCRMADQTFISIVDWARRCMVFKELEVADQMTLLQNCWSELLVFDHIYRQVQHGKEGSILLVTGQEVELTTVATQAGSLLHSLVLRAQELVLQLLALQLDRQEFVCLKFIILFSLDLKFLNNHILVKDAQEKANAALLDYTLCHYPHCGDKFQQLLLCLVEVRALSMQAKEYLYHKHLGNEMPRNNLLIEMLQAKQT
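Assay system: CHO-K1 cells co-transfected with Gal4 DBD–human SF-1 LBD, 5xGal4 luciferase reporter; doses: 10 µM only; incubation: 20 h compound exposure at 37 °C after 1 h cell settling; signal: luciferase light emission; evaluation: percent activation versus DMSO; repeats: one test per compound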
RORa activator – activators of human nuclear receptor RORA. CHO-K1 Gal4-RORA LBD luciferase reporter, luminescence; percent increase over mock-subtracted basal signal. activation, % at 10 µM. 65,000 tested, 1.5% active. AID 560;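 active = activation above the mean of all tested compounds plus 3 SD, cut at about 49% in these data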;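 note: 0% = DMSO-treated RORA cells and 100% = added signal equal to DMSO minus mock-transfected cells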
M1 agonist – agonists of M1 muscarinic receptor; CHO-M1 cells, Fluo-4 calcium fluorescence, agonist mode; hits give high values; B-score at 10 µM; 64,000 tested, 3% active;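 active = fluorescence rise, raw or as B-score row- and column-corrected plate score, outside the 99.7% band of its plate's samples, either direction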
M1 antag confirm – M1 muscarinic receptor (rat) antagonism, confirmed; shares compounds with M1 antag; CHO-M1 cells, Fluo-4 calcium, ACh EC80 antagonism; hits give low values; calcium response (max-min fluorescence) at 10 µM; 1,700 tested, 43% active; AID 677;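 active = calcium response below the same-plate mean of wells given acetylcholine alone at its 80%-effect dose, minus 3 SD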;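 note: raw fluorescence intensity difference in arbitrary instrument units and not normalized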
mGluR4 antag – selectivity test for M1 antagonists: human mGluR4 receptor. shares compounds with M1 antag. CHO-mGluR4 calcium flux, Fluo-4 fluorescence, glutamate EC80; hits give low values. fluorescence response (max-min) at 10 µM. 1,700 tested, 0.9% active;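 active = fluorescence response below the plate's average for near-maximal glutamate wells, less 3 SD of those wells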;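 note: raw unnormalized fluorescence span taken in the window right after glutamate addition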
* = called active by the depositor; . = no result given.

SMILES	M1 antag	Htt clearance	D1 mod	SF1 activator	RORa activator	M1 agonist	M1 antag confirm	mGluR4 antag
Cc1cc(=O)[nH]c(Nc2ccc(C(=O)OC(C)C)cc2)n1	-0.52	.	0.18	-19	-31	-0.74	.	.
CN1C(=O)C(O)(C2COC(C)(C)CC2=O)c2ccccc21 (stereo unspecified)	-3.8*	-32	-1.6	-1	0	1	472*	237
CCCCn1cnc2sc3c(c2c1=N)CCCC3	-2.5*	.	-0.92	-9	-6	-0.66	580	221
O=C(c1ccc2nc(N3CCCCC3)sc2c1)N1CCN(Cc2ccc3c(c2)OCO3)CC1	-0.95*	.	-1	24	-2	-2.1	366	219
COC(=O)c1c(C)oc2cc(Br)c(OCC(=O)C(C)(C)C)cc12	-1.9*	13	-0.021	-15	-15	0.056	519	181
c1nnc(NC2=NCCCCC2)s1	-0.74	.	0.17	12	-2	-1.4	.	.
CC(=O)NC1(C(F)(F)F)C(=O)NC(C)=C1C#N (stereo unspecified)	0.4	.	.	-10	4	-0.24	.	.
O=C(Oc1ccccc1N1C(=O)CCC1=O)c1ccco1	0.69	22	-0.69	-2	4	-0.34	.	.
CS(=O)(=O)N(CC(=O)N1CCCCCC1)c1ccccc1	-0.29	.	0.57	0	-8	0.45	.	.
O=c1c(CN2CCN(Cc3ccccc3)CC2)coc2ccc(Cl)cc12	-4.2*	.	-0.67	16	13	-0.83	365*	194
COc1cccc(-c2cnc(NCc3cc(Cl)ccc3O)n2C)c1	-5.1*	.	-2.6	-1	-12	-1.5	359*	185
COc1nc(N2CCCCCC2)nc(N2CCCCCC2)n1	0.45	-34	0.018	-16	-11	-0.2	.	.
COc1ccc(-c2coc3cc(OC)cc(O)c3c2=O)cc1	.	-17	.	.	.	.	.	.
Cc1cc(C)n2nc(SCC(=O)NCc3ccco3)nc2n1	0.78	-58	-0.74	1	10	-0.71	.	.
O=C(CCS(=O)(=O)c1cccc2nonc12)N1CCN(c2ccc(F)cc2)CC1	-6.9*	.	-0.11	-16	-19	0.04	622	303
C=CCc1ccccc1OCC(O)CN1CCN(c2ccc(C)cc2)CC1 (stereo unspecified)	0.66	39	.	-3	2	-0.065	.	.
Cc1cc(C(=O)N(C)Cc2ccc(Br)cc2)no1	-7.8*	.	0.022	-13	-12	-0.014	647	241
COC(=O)CCN(C(=O)C1C2CC3CC(C2)CC1C3)c1ccccn1 (stereo unspecified)	-1.2	.	0.2	-11	-12	0.086	.	.
Cc1ccc2c(c1)NC(=O)C(CC(=O)NCCCN1CCN(c3cc(Cl)ccc3C)CC1)O2 (stereo unspecified)	-2.1*	.	-2.6*	-13	-1	-0.8	332*	254
COC(=O)[C@H](C)NC(=O)NCc1ccco1	-4.3*	-8	0.93	11	2	-0.23	680	260
O=C(Nc1ccc2nccnc2c1)c1cnccn1	1	.	.	8	17	-0.27	.	.
CCc1ccc(-c2nc(CN3CCC(C(=O)N4CCN(c5ccccc5)CC4)CC3)c(C)o2)cc1	-2.9*	.	1.4	10	4	0.72	486*	255
c1ccc2c(c1)[nH]c1c(N3CCCC3)ncnc12	-5.4*	-18	-0.97	-4	-33	1	405*	203
CC1(C)CC(=O)C(C=Nc2ccc(O)cc2)=C(O)C1	-2.2*	-6	.	51*	36	-0.053	644	249
Cn1cc(C(=O)NCCN2CCN(c3ccccc3F)CC2)c2c3ccccc3n(C)c2c1=O	-4.3*	.	-2	5	3	-0.16	453	161
SMILES	M1 antag	Htt clearance	D1 mod	SF1 activator	RORa activator	M1 agonist	M1 antag confirm	mGluR4 antag
Cc1cc(Br)ccc1OCc1nc(-c2cccnc2)no1	0.024	29	-0.71	22	16	-0.0047	.	.
CC(C)=CC/C=C1\CCC(C(=O)O)C(C(=O)O)C1 (stereo unspecified)	-14*	.	-1.1	8	-18	-0.14	671	227
c1ccc2c(c1)CCCN2Cc1nnnn1CC1CCCO1 (stereo unspecified)	0.11	.	-0.82	-14	12	-0.00027	.	.
CC(=O)N(Cc1ccccc1)c1ccc(C(=O)O)cc1	-2*	-7	.	-14	-25	-0.26	16*	232
CN(C)c1ccc(/C=N/N2C(=S)SC(C)(C)C2N(O)C(=O)Nc2ccc([N+](=O)[O-])cc2)cc1 (stereo unspecified)	.	-16	.	.	.	.	.	.
Cn1c(SCc2ccc(Br)cc2)nnc1-c1cccs1	-4.4*	.	-0.85	14	47	0.4	526	204
COC(=O)c1ccccc1NC(=O)CN1CCC(n2nnc3cc(F)ccc32)CC1	-4.6*	24	.	4	2	0.098	594	232
COc1ccc(-c2noc(CSc3nc4ccccc4c(=O)n3-c3ccccc3)n2)cc1OC	-3.9*	.	.	-2	-9	0.0052	671	235
COc1cc2c(cc1OC)-c1nnc(-c3cccs3)n1C1(CCCC1)C2	.	-13	.	.	.	.	.	.
CN1CCCN=C1COC(=O)C(O)(c1ccccc1)C1CCCCC1 (stereo unspecified)	-16*	.	-0.087	-4	-19	0.51	26*	247
O=C(O)CCc1n[nH]c(=S)[nH]c1=O	0.077	10	.	1	-8	0.025	.	.
Cc1ccc(-c2noc(CCC(=O)N(C)c3ccccc3C)n2)cc1	-1.6	.	-0.061	-16	-19	-0.26	.	.
COC(=O)[C@H](C)NC(=O)Nc1cc(OC)ccc1OC	-1.4*	23	3.6	-8	-14	0.68	614	241
O=C(c1coc2ccccc2c1=O)N1CCN(c2cccc(C(F)(F)F)c2)CC1	-8.7*	.	0.93	-11	-18	0.31	178*	256
COC(=O)C1(c2ccccc2)NC(c2cccs2)C2C(=O)N(c3ccccc3)C(=O)C21 (stereo unspecified)	.	22	.	.	.	.	.	.
CCOC(=O)C1CCN(C2CC(=O)N(c3ccc(OCC)cc3)C2=O)CC1 (stereo unspecified)	-0.55	-57	-0.14	5	-18	-0.51	.	.
OCCCc1nc2n(n1)C(c1ccccc1)C=C(c1ccc(F)cc1)N2 (stereo unspecified)	0.15	8	0.077	-15	-6	2.3	.	.
COc1ccc(-c2nc3n(n2)C(c2ccccc2Cl)C(C(N)=O)=C(C)N3)cc1 (stereo unspecified)	-3*	.	-0.002	15	-6	0.34	626	245
